# High-throughput results from PubChem.
# CAL PDZ FP-1 – human CAL PDZ-peptide interaction inhibition | Q9HD26 | purified CAL PDZ, TMR-peptide fluorescence polarization, 1 h | inhibition, % at 20 µM | 330,000 compounds, 0.02% hits | AID 504414;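 active = highest replicate inhibition of at least 40%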;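 also: plate controls were DMSO neutral control wells for no effect and unlabeled competitor peptide control wells for full effect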
#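 Test system: tagged CAL PDZ domain / Buffer or medium: sodium phosphate/NaCl buffer pH 7.4 with TCEP, IgG, Thesit / Reagent: TMR-labelled reporter peptide T*-PRC34 bound in PDZ groove / Compound dosing: single point, 20 µM / Schedule: 1 h incubation at room temperature before polarization reading / Technique: fluorescence polarization (mP) / Benchmarks: unlabelled peptide, DMSO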
# CAL PDZ FP-2 – CAL PDZ (human) peptide binding inhibition | purified CAL PDZ, TMR-peptide fluorescence polarization, 1 h | inhibition, % at 24.9 µM | 300,000 compounds, 0.92% hits | AID 602252;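 active = mean inhibition of at least 30% with at least half of replicates also reaching 30%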;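 also: 0% = DMSO neutral control and 100% = excess unlabeled competitor peptide PRC23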
# Rce1 inh – inhibitors of yeast Ras-converting enzyme. yeast membranes, quenched prenylated peptide cleavage fluorescence. calls only. AID 2563. 290,000 compounds, 0.27% hits. Q03530;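 active = fall in fluorescence gain of 50% or more versus controls, with final raw signal at or below 3038400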;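 also: plate controls were neutral control wells for no effect and wells lacking membranes for full effect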
# Target sequence (Q03530 whole entry, looked up): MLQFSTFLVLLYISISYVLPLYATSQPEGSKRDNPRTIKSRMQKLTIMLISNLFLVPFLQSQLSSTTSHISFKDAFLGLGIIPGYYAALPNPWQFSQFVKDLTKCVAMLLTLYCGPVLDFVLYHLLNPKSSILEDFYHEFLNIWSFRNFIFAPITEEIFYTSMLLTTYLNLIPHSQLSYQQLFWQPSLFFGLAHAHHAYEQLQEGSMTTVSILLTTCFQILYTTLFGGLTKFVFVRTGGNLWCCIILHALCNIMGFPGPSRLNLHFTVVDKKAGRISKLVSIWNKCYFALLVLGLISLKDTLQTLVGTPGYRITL
# AI-2 QS modul – Vibrio harveyi AI-2 quorum sensing modulation | activity change, % at 7.5 µM | Vibrio harveyi JMH597 AI-2 luminescence/OD600 ratio, 9 h; stronger effect = lower value; strain lacks LuxN and CqsS sensors; 0 = neutral-control median | AID 2094 | 300,000 compounds, 0.4% hits; in the data active = activity change below about -75%, passing the limit was not always enough;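 also: luminescence divided by OD600 gain over 9 h not by final OD600 alone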
# ARNT TACC3 PPI – ARNT/TACC3 interaction disruption; Q9Y6A5; AlphaScreen His-ARNT PAS-B/GST-TACC3 binding, luminescence; TACC3 fragment carries E629A point mutation; inhibition, % at 9.99 µM; 390,000 compounds, 0.66% hits; AID 623870;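 active = mean inhibition of replicates at least 50% and at least half of replicates each reaching 50%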;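 also: 0% = complete ARNT plus TACC3 wells and 100% = ARNT alone without TACC3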
# The depositor's hits bear a star; i = inactive; / = not tested or not shown; + = active, no number. Sampled rows, rich in hits. Any-hit rate of the full collection: about 1.7%.
SMILES,CAL PDZ FP-1,CAL PDZ FP-2,Rce1 inh,AI-2 QS modul,ARNT TACC3 PPI
O=S(=O)(Nc1ccc(C(F)(F)F)cc1)c1cccs1,-2,-3,i,-85*,4
Cc1cccc(C(CC(=O)NCc2ccco2)c2ccccc2)c1O (centres undefined),0,+,i,29,-2
c1ccc(-c2ccccc2OCCOCCN2CCc3ccccc3C2)cc1,0,75*,i,12,2
CCC(=O)Nc1ccc2oc(-c3cccnc3)nc2c1,-3,-2,i,12,-1
COc1ccc(C(=O)COC(=O)/C=C/c2ccco2)cc1F,-1,65*,/,/,1
CCOC(=O)C1=CN(Cc2cccc(F)c2)S(=O)(=O)NC1c1cccc(OC)c1 (centres undefined),0,1,/,/,1
Cc1nnc(NC(=O)CSc2ccc(-c3ccco3)nn2)s1,0,1,i,-39,12
CCN(CC)c1ccc(/C=N/NC(=O)OC)c(O)c1,1,/,i,26,3
Cn1cc([N+](=O)[O-])c(C(=O)NCc2ccccc2)n1,0,30*,i,15,-6
Cc1ccc(S(=O)(=O)Nc2cccc(-n3cnnn3)c2)cc1,0,53*,i,16,0
CC1CCCCC1NC(=O)CSC1=Nc2ccccc2C2CC=NN12 (centres undefined),0,6,/,/,/
CC(O)c1cccc(-c2ccc(CN3C[C@]4(CO)O[C@@H](CO)C[C@@H]4S3(=O)=O)cc2)c1 (some centres undefined),-1,42*,/,/,-2
COc1cccc(/C=N/NC(=S)Nc2cccnc2)c1,10,-2,i,21,3
NC(=O)[C@H]1CC2(CC(c3cccc(NC(=O)CC(c4ccccc4)c4ccccc4)c3)=NO2)CN1C(=O)CC(c1ccccc1)c1ccccc1 (some centres undefined),-5,-7,i,73,0
C[C@@H]1CN([C@@H](C)CO)C(=O)c2cccc(NC(=O)c3nc4ccccc4s3)c2O[C@H]1CN(C)C(=O)Nc1ccc(F)cc1,/,/,/,/,-11
COc1ccc(N2CCN(Cc3nc(N)nc(Nc4ccccc4OC)n3)CC2)cc1,-4,1,i,6,50*
C[C@H](O)C#Cc1ccc([C@H]2[C@@H](CO)N3CCCCN(CC4CCOCC4)C[C@H]23)cc1,/,/,/,/,1
CCN(CC)C(=O)CN1C(=O)C(=O)c2ccccc21,-1,0,i,24,2
COc1ccccc1Nc1nc(-c2c(C)nc3ncccn23)cs1,3,1,i,22,45*
O=C(CCCc1nc2ccccc2s1)NCc1ccc(F)cc1,0,-3,i,2,-15
C[C@@H]1CN([C@H](C)CO)C(=O)c2cccc(NC(=O)Nc3ccc(F)cc3)c2O[C@H]1CN(C)C(=O)Nc1cccc2ccccc12,/,/,/,/,7
CCOc1ccc2c(c1)C(C)=CC(C)(C)N2C(=O)Nc1ccccc1,1,-3,i,34,48*
COCc1cn(CC[C@H]2CC[C@@H](NC(=O)c3ccccc3)[C@@H](CO)O2)nn1,/,/,/,/,-15
Fc1ccc(NC(=S)Nc2ccc3nccnc3c2)cc1,-3,-6,i,0,64*
Cc1ccn(CC(=O)N/N=C/c2cc([N+](=O)[O-])ccc2O)n1,-3,0,i,-169*,/
SMILES,CAL PDZ FP-1,CAL PDZ FP-2,Rce1 inh,AI-2 QS modul,ARNT TACC3 PPI
COc1cc2c(cc1NC(=O)CSc1nnc(COc3ccc(Cl)cc3)n1C)oc1ccccc12,-3,/,i,27,1
CC(C)n1cnc2c(NCc3ccccc3)cc(N[C@H](C)CO)cc21,-1,0,/,/,34*
CCOC(=O)C1CCN(Cc2ccc(O)c3ncccc23)CC1,0,0,/,8,69*
O=C(CN1CCOCC1)N1CCCCN2[C@H](C1)[C@@H](c1ccc(-c3ccccc3F)cc1)[C@@H]2CO,/,/,/,/,-1
COc1ccc(NC(=O)N(C)C[C@@H]2Oc3ccc(NC(=O)Nc4c(C)noc4C)cc3C(=O)N([C@@H](C)CO)C[C@@H]2C)cc1,/,/,/,/,9
COc1ccc(CCNC(=O)CCSCc2ccccc2F)cc1OC,/,41*,i,14,-20
COC(=O)c1cnn(-c2cc(Oc3cccc(C)c3)ncn2)c1N,-1,-1,i,-88*,-7
O=C(Nc1cc(Cl)ccc1N1CCOCC1)c1cnccn1,-1,0,i,7,/
CC1CCCC(C)N1C(=O)C1CC(c2ccc(F)cc2)=NO1 (centres undefined),-1,-3,i,24,1
O=C(O)CSCc1cn2cc(Cl)ccc2n1,0,0,i,7,-6
COc1ccc(C(=O)Nc2c(N)nc(SCC(=O)NCC3CCCO3)[nH]c2=O)cc1OC (centres undefined),-1,92*,i,12,-3
Cc1cc(Cl)n2c(nc3cc(F)c(F)cc32)c1C#N,-1,3,i,-96*,2
C=CCN1C=C2C(=O)C(C)(OC(=O)CCC(=O)OC)C(=O)C=C2C=C1C1CC1 (centres undefined),0,-1,i,34,3
NC(=O)c1ccc(Nc2nnc(-c3ccc(O)cc3)c3ccccc23)cc1,-3,-5,i,14,22
CCC(c1nnc(SCC(=O)Nc2cc(C)on2)o1)N(C)C (centres undefined),-1,/,/,/,76*
CC(=O)c1cccc(NC(=O)COc2nsnc2N2CCOCC2)c1,-8,-18,i,14,-1
COc1ccc(-n2c(=O)c(CCC(=O)N(C)Cc3ccccc3C)nc3ccccc32)cc1,-1,-8,i,-12,-15
CCCNC(=O)N1[C@@H]2c3ccc(-c4ccccc4OC)c(=O)n3C[C@@H]2[C@@H](CO)[C@@H]1C(=O)NC1CCC1,/,/,/,/,-4
O=C(Nc1ccc(Br)c(Cl)c1)c1ccco1,/,46*,i,1,-6
CCOc1ccc(S(=O)(=O)NC(C)C(=O)NCc2ccc3c(c2)OCO3)cc1 (centres undefined),0,76*,i,-18,1
CCCc1ccc(Oc2cn[nH]c2-c2ccc(O)c(C)c2O)cc1,-21,-5,i,-94*,6
C[C@H]1CN([C@@H](C)CO)C(=O)c2cccc(NS(=O)(=O)c3ccc(F)cc3)c2O[C@H]1CN(C)Cc1ccc(-c2ccccc2)cc1,/,/,/,/,2
Cc1ccc([N+](=O)[O-])c(OCCN2CCCCCC2)c1,-1,57*,i,5,5
CCCN(C)C[C@H]1OCCCC[C@H](C)Oc2ccc(NS(=O)(=O)c3ccc(Cl)cc3)cc2C(=O)N([C@@H](C)CO)C[C@H]1C,/,/,/,/,6
